Test results published in PubChem BioAssay AID623961 (The Scripps Research Institute Molecular Screening Center, 2012).
“And” between values parts separate entries of the source, which are not always exact repeats. Equal entries are not always repeated. The source made the active and inactive calls.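 The calls were made as follows: active = mean cell viability below 80%; inactive = the rest.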

Test system: Huh-7.5 Rluc-replicon viability, CellTiter-Glo ATP, 72 h
Assay: Huh-7.5 replicon viability loss – cell-based, luminescence, cytotoxicity control for HCV NS3 helicase inhibitor project, late-stage follow-up (AID 623961)
Conditions: at 10 µM; stronger effect = lower value
Outline: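 Assay system: Huh-7.5 cells with HCV RLuc replicon. Times: cell attachment 4-5 h, compound exposure 72 h at 37 °C, 5% CO2. Signal: ATP luminescence after 30 min lysis at 23 °C. Buffer or medium: growth medium, replaced before viability reagent. Compound: 10 µM single concentration, 0.5% DMSO.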

Structure (SMILES)	viability
Cc1ccc2nc(-c3ccc(NC(=O)c4ccc(N)cc4)cc3)sc2c1S(=O)(=O)O	103% (inactive)
CCOc1ccc2nc(NC(=O)c3ccc4ncsc4c3)sc2c1	3%
Cc1ccc2c(sc(-c3ccc4c(c3)sc(-c3ccc5c(c3)sc(-c3ccc(N(C)C)cc3)[n+]5C)[n+]4C)[n+]2C)c1S(=O)(=O)O (tested in a mixture with another compound)	83% (inactive)
Cc1ccc2nc(-c3ccc4nc(-c5ccc(NC(=O)c6cccnc6)cc5)sc4c3)sc2c1S(=O)(=O)O	113% (inactive)
Cc1ccc2nc(-c3ccc4nc(-c5ccc(NC(=S)Nc6ccccc6)cc5)sc4c3)sc2c1S(=O)(=O)O	98% (inactive)
Cc1cc(C(O)(c2ccc(Nc3ccccc3)cc2)c2ccc(Nc3ccc(S(=O)(=O)O)cc3)cc2)ccc1N (stereo not given)	73%
Cc1ccc2nc(-c3ccc4nc(-c5ccc(NC(=O)Nc6ccc(C(F)(F)F)cc6)cc5)sc4c3)sc2c1S(=O)(=O)O	99% (inactive)
Cc1ccc2nc(-c3ccc4nc(-c5ccc(NC(=O)Nc6ccccc6)cc5)sc4c3)sc2c1S(=O)(=O)O	108% (inactive)
Cc1ccc2nc(-c3ccc4nc(-c5ccc(NC(=O)c6cc(C(F)(F)F)ccc6F)cc5)sc4c3)sc2c1S(=O)(=O)O	132% (inactive)
Cc1ccc2nc(-c3ccc(NC(=O)c4ccc(NC(=O)c5ccccc5)cc4)cc3)sc2c1S(=O)(=O)O	115% (inactive)
Cc1ccc(NC(=O)Nc2ccc(-c3nc4ccc(-c5nc6ccc(C)c(S(=O)(=O)O)c6s5)cc4s3)cc2)cc1	93% (inactive)
Cc1ccc2nc(-c3ccc4nc(-c5ccc(NC(=O)Nc6ccc(F)cc6)cc5)sc4c3)sc2c1S(=O)(=O)O	93% (inactive)
CCOc1ccc2c(NNC(=O)c3cnccn3)c3c(nc2c1)CCCC3	31%
Cc1ccc2nc(-c3ccc(NC(=O)c4ccc(C(F)(F)F)cc4)cc3)sc2c1S(=O)(=O)O	102% (inactive)
O=C(Nc1ccc(-c2nc3ccccc3[nH]2)cc1)c1ccc2ncsc2c1	96% (inactive)
Cc1ccc(C(=O)Nc2ccc(-c3nc4ccc(-c5nc6ccc(C)c(S(=O)(=O)O)c6s5)cc4s3)cc2)cc1	87% (inactive)
Cc1ccc2nc(-c3ccc4nc(-c5ccc(NC(=O)c6ccc(C(F)(F)F)c(F)c6)cc5)sc4c3)sc2c1S(=O)(=O)O	129% (inactive)
O=C(Nc1nc2ccc(Br)cc2s1)c1ccc2ncsc2c1	89% (inactive)
Cc1ccc2nc(-c3ccc4nc(-c5ccc(NC(=O)c6cccc7ccccc67)cc5)sc4c3)sc2c1S(=O)(=O)O	103% (inactive)
Cc1ccc2nc(-c3ccc4nc(-c5ccc(NC(=O)c6cccc(C(F)(F)F)c6F)cc5)sc4c3)sc2c1S(=O)(=O)O	122% (inactive)
Cc1ccc2nc(-c3ccc(NC(=O)c4ccc(NS(=O)(=O)c5ccccc5)cc4)cc3)sc2c1S(=O)(=O)O	119% (inactive)
Cc1ccc2nc(-c3ccc(NC(=O)c4ccc(NC(=S)Nc5ccccc5)cc4)cc3)sc2c1S(=O)(=O)O	106% (inactive)
CCN(CC)c1ccc(-c2nc3ccc(C)c(S(=O)(=O)O)c3s2)cc1	99% (inactive)
COc1cccc2c(=O)c3cc(Cl)cc(C(=O)Nc4cc(Cl)ccn4)c3[nH]c12	79%

Structure (SMILES)	viability
O=C(CCCCCCC(=O)Nc1ccc(-c2nc3ccccc3[nH]2)cc1)Nc1ccc(-c2nc3ccccc3[nH]2)cc1	31%
COc1ccc(C(=O)Nc2ccc(-c3nc4ccc(-c5nc6ccc(C)c(S(=O)(=O)O)c6s5)cc4s3)cc2)cc1	85% (inactive)
Cc1ccc2nc(-c3ccc4nc(-c5ccc(NC(=O)c6cccc(C(F)(F)F)c6)cc5)sc4c3)sc2c1S(=O)(=O)O	121% (inactive)
Cc1ccc2nc(-c3ccc4nc(-c5ccc(NC(=O)c6ccc7nc(-c8ccc(NC(=O)OCC9c%10ccccc%10-c%10ccccc%109)cc8)sc7c6)cc5)sc4c3)sc2c1S(=O)(=O)O	90% (inactive) and 95% (inactive)
Cc1ccc2nc(-c3ccc4nc(-c5ccc(NC(=O)c6ccc(CNC(=O)OCC7c8ccccc8-c8ccccc87)cc6)cc5)sc4c3)sc2c1S(=O)(=O)O	102% (inactive)
Cc1ccc2nc(-c3ccc(NC(=S)Nc4ccccc4Br)cc3)sc2c1	39%
Cc1ccc2nc(-c3ccc4nc(-c5ccc(NC(=O)c6c(F)cccc6C(F)(F)F)cc5)sc4c3)sc2c1S(=O)(=O)O	122% (inactive)
Cc1ccc2nc(-c3ccc4nc(-c5ccc(NC(=O)c6ccc(N)cc6)cc5)sc4c3)sc2c1S(=O)(=O)O	93% (inactive)
Cc1ccc2nc(-c3ccc4nc(-c5ccc(NC(=O)c6ccccc6C(F)(F)F)cc5)sc4c3)sc2c1S(=O)(=O)O	112% (inactive)
Cc1ccc2nc(-c3ccc4nc(-c5ccc(NC(=O)c6ccc(N(C)C)cc6)cc5)sc4c3)sc2c1S(=O)(=O)O	94% (inactive)
Cc1ccc2nc(-c3ccc(NC(=O)c4ccc(NC(=O)c5ccc(N)cc5)cc4)cc3)sc2c1S(=O)(=O)O	112% (inactive)
COc1ccc(NC(=O)Nc2ccc(-c3nc4ccc(-c5nc6ccc(C)c(S(=O)(=O)O)c6s5)cc4s3)cc2)cc1	99% (inactive)
Cc1ccc2nc(-c3ccc4nc(-c5ccc(NC(=O)c6ccc(Cl)c(Cl)c6)cc5)sc4c3)sc2c1S(=O)(=O)O	114% (inactive)
Cc1ccc2nc(-c3ccc4nc(-c5ccc(NC(=O)c6ccc7nc(-c8ccc(N)cc8)sc7c6)cc5)sc4c3)sc2c1S(=O)(=O)O	85% (inactive)
Cc1ccc2nc(-c3ccc(NC(=O)c4ccc(NC(=O)Nc5ccccc5)cc4)cc3)sc2c1S(=O)(=O)O	113% (inactive)
CC(=O)Nc1ccc(-c2nc3ccc(-c4nc5ccc(C)c(S(=O)(=O)O)c5s4)cc3s2)cc1	102% (inactive)
Cc1ccc2nc(-c3ccc4nc(-c5ccc(NC(=O)c6ccccc6)cc5)sc4c3)sc2c1S(=O)(=O)O	88% (inactive)
CN1CCN(Cc2cc(CN3CCN(C)CC3)c(O)c(=O)c(CN3CCN(C)CC3)c2)CC1	69%
COc1ccc2sc(NC(=O)c3ccc4ncsc4c3)nc2c1	50%
Cc1ccc2nc(-c3ccc4nc(-c5ccc(NC(=O)c6ccc(NC(=O)OCC7c8ccccc8-c8ccccc87)cc6)cc5)sc4c3)sc2c1S(=O)(=O)O	92% (inactive)
Cc1ccc2nc(-c3ccc4nc(NC(=O)c5ccc6ncoc6c5)sc4c3)sc2c1	28%
Cc1ccc2nc(-c3ccc4nc(-c5ccc(NC(=O)c6ccc(C(C)(C)C)cc6)cc5)sc4c3)sc2c1S(=O)(=O)O	87% (inactive)
Cc1ccc2nc(-c3ccc(NC(=O)c4ccc(NC(=O)c5ccc(C(F)(F)F)cc5)cc4)cc3)sc2c1S(=O)(=O)O	97% (inactive)
NS(=O)(=O)c1ccc2nc(NC(=O)c3ccc4ncsc4c3)sc2c1	94% (inactive)

Structure (SMILES)	viability
Cc1cc2sc(-c3ccc(N)cc3)nc2cc1S(=O)(=O)O	88% (inactive)
Cc1ccc2nc(-c3ccc4nc(-c5ccc(NC(=O)Nc6ccc(Cl)cc6)cc5)sc4c3)sc2c1S(=O)(=O)O	98% (inactive)
COc1ccc(S(=O)(=O)Nc2ccc(-c3nc4ccc(-c5nc6ccc(C)c(S(=O)(=O)O)c6s5)cc4s3)cc2)cc1	75%
Cc1cc2sc(-c3ccc4nc(-c5ccc(N)cc5)sc4c3)nc2cc1S(=O)(=O)O	87% (inactive)
Cc1ccc2nc(-c3ccc4nc(-c5ccc6nc(-c7ccc(N)cc7)sc6c5)sc4c3)sc2c1S(=O)(=O)O (tested in a mixture with another compound)	98% (inactive)
Cc1ccc2nc(-c3ccc4nc(-c5ccc(N)cc5)sc4c3)sc2c1S(=O)(=O)O	85% (inactive) and 105% (inactive) and 95% (inactive)
Cc1ccc2nc(-c3ccc(NC(=O)c4ccc(NC(=O)OCC5c6ccccc6-c6ccccc65)cc4)cc3)sc2c1S(=O)(=O)O	108% (inactive)
Cc1ccc2nc(-c3ccc4nc(-c5ccc6nc(-c7ccc8nc(-c9ccc(N)cc9)sc8c7)sc6c5)sc4c3)sc2c1S(=O)(=O)O	94% (inactive) and 83% (inactive)
Cc1ccc2nc(-c3ccc4nc(-c5ccc(NC(=O)c6cccc(Cl)c6)cc5)sc4c3)sc2c1S(=O)(=O)O	112% (inactive)
Cc1ccc2nc(-c3ccc4nc(-c5ccc(NS(=O)(=O)c6ccc(C(F)(F)F)cc6)cc5)sc4c3)sc2c1S(=O)(=O)O	101% (inactive)
Cc1ccc2nc(-c3ccc4nc(-c5ccc(N(C)C(=O)c6ccc7ccccc7c6)cc5)sc4c3)sc2c1S(=O)(=O)O	101% (inactive)
Cc1ccc2nc(-c3ccc4nc(-c5ccc(NC(=O)c6ccc(C(F)(F)F)cc6)cc5)sc4c3)sc2c1S(=O)(=O)O	90% (inactive)
Cc1ccc2nc(-c3ccc4nc(-c5ccc(NC(=O)c6ccc(Br)cc6)cc5)sc4c3)sc2c1S(=O)(=O)O	113% (inactive)
Cc1ccc2nc(-c3ccc(N)cc3)sc2c1S(=O)(=O)O	104% (inactive)
Cc1ccc2nc(-c3ccc4nc(-c5ccc(NC(=O)c6cc(F)cc(C(F)(F)F)c6)cc5)sc4c3)sc2c1S(=O)(=O)O	113% (inactive)
CS(=O)(=O)c1ccc2nc(NC(=O)c3ccc4ncsc4c3)sc2c1	41%
Cc1ccc2nc(-c3ccc(NC(=O)c4ccc(NC(=O)c5ccc(NC(=O)OCC6c7ccccc7-c7ccccc76)cc5)cc4)cc3)sc2c1S(=O)(=O)O	113% (inactive)
Cc1ccc2nc(-c3ccc4nc(-c5ccc(NC(=O)c6cc(C(F)(F)F)cc(C(F)(F)F)c6)cc5)sc4c3)sc2c1S(=O)(=O)O	122% (inactive)
Cc1ccc2nc(-c3ccc4nc(-c5ccc6nc(-c7ccc(N)cc7)sc6c5)sc4c3)sc2c1S(=O)(=O)O	91% (inactive)
Cc1ccc2nc(-c3ccc4nc(-c5ccc(NCc6ccccc6)cc5)sc4c3)sc2c1S(=O)(=O)O	109% (inactive)
Cc1ccc2nc(-c3ccc4nc(-c5ccc(NC(=O)c6ccc7ncoc7c6)cc5)sc4c3)sc2c1S(=O)(=O)O	114% (inactive)
Cc1ccc2nc(-c3ccc4nc(-c5ccc(NC(=O)c6ccc(F)cc6)cc5)sc4c3)sc2c1S(=O)(=O)O	94% (inactive)
